Screening data: PubChem, several laboratories
A selection: hits, their analogues and other compounds. The true share with any hit is near 3.7%.
NPY2 pot ag – NPY-Y2 potentiators or agonists, primary screen, cell-based | activation, % at 3.6 µM | hit rate 0.45% among 220,000 | AID 1359, 2008 | Neuropeptide Y receptor type 2 (Homo sapiens), P49146 | cells expressing NPY-Y2, potentiator/agonist read-out; in the data active = activation above about 27%;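 also: cells stimulated with NPY near EC25 plus isoproterenol at EC100; 0% = vehicle plus submaximal agonist and 100% = vehicle plus saturating agonist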
NPY Y2 blocker – NPY-Y2 receptor antagonists, primary screen, cell-based; Neuropeptide Y receptor type 2 (Homo sapiens), P49146; NPY-Y2 expressing cells, antagonist mode; inhibition, % at 2.7 µM; hit rate 0.99% among 140,000; AID 793, 2007; in the data active = inhibition above about 17%;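 also: 0% = vehicle with agonist challenge and 100% = reference antagonist with challenge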
NPY Y1 blocker – NPY-Y1 receptor antagonists, primary screen, cell-based; Neuropeptide Y receptor type 1 (Homo sapiens), P25929; HEK293-CNG Y1 cells, membrane potential fluorescence; NPY at EC95, then isoproterenol; inhibition, % at 3.6 µM; hit rate 1% among 200,000; AID 1040, 2008;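 active = inhibition above the campaign mean inhibition of all tested compounds plus 3 SD, cut at about 20% in these data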;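 also: 0% = DMSO wells given NPY plus isoproterenol and 100% = isoproterenol alone without NPY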
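Material: HEK293 cells with Y1 receptor plus CNG channel; times: compound incubation 1 h at room temperature, readout 45 min post-stimulation; signal: fluorescence, membrane potential probe; read-out basis: fluorescence ratio normalized to % inhibition between controls; benchmarks: full-block control isoproterenol-only wells, zero-block control NPY plus isoproterenol wells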
KCC2 mod – KCC2 cotransporter modulators, thallium flux, primary screen, cell-based, HEK293 KCC2, FluoZin-2 fluorescence, MLSMR | AID 1456, 2008 | B-score of Tl+ flux slope (higher = more flux/activation; lower = inhibition) at 10 µM | hit rate 2.2% among 190,000 | KCC2 cells, thallium flux FluoZin-2 fluorescence | Solute carrier family 12 member 5 (Homo sapiens), Q9H2X9;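 active = thallium flux slope and its plate-corrected score both differing from the plate sample mean at a set confidence after two filtering rounds, in either direction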;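 also: slope of fluorescence scaled to starting intensity during 10 to 20 s after thallium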
Furin inh – human furin inhibitors, primary screen, biochemical, fluorescence intensity; P09958; purified furin, fluorogenic substrate cleavage; inhibition, % at 20 µM or 30 µM; hit rate 0.061% among 220,000; AID 463115, 2010; in the data active = inhibition above about 25%
Target sequence (P09958 108-714 limits assumed): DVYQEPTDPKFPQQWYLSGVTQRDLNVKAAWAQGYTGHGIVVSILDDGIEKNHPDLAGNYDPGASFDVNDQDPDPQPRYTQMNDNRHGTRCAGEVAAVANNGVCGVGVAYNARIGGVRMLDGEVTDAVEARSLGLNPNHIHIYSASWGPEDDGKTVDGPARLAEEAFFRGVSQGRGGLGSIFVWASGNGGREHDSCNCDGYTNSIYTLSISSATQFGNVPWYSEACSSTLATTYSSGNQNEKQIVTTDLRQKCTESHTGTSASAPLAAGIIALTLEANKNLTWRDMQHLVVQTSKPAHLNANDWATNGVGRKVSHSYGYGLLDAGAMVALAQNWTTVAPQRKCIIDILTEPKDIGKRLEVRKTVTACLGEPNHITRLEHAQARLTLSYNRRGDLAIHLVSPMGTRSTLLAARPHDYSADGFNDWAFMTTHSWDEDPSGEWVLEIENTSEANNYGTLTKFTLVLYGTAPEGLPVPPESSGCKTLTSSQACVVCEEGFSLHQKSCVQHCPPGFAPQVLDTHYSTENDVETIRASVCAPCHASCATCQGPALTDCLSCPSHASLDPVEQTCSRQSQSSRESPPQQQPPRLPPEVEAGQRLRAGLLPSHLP
NPY-Y1 PAM-ag – NPY-Y1 receptor potentiators or agonists, primary screen, cell-based; Neuropeptide Y receptor type 1 (Homo sapiens), P25929; NPY-Y1 expressing cells, potentiator/agonist activation; activation, % at 3.6 µM; hit rate 0.37% among 220,000; AID 1304, 2008; in the data active = activation above about 33%, passing the limit was not always enough;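 also: cells stimulated with NPY at EC10 then isoproterenol at EC100; 0% = low agonist plus stimulus and 100% = saturating agonist plus stimulus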
KCC2 sec1 – KCC2 modulators in sodium-free buffer, confirmation, cell-based, HEK293 KCC2, thallium flux, secondary assay; shares compounds with KCC2 mod; FluoZin2 fluorescence; stronger effect = higher value; normalised thallium flux (F/F0 slope) at 10 µM; hit rate 15% among 3,700;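 active = thallium flux slope above the same plate's solvent-only control mean plus 3 SD; inconclusive = the two replicate wells disagree; inactive = no significant difference from solvent-only control wells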
KCC2 bumet counter – thallium flux persisting under bumetanide in KCC2 cells, confirmation, counter-screen for KCC2 modulator project, cell-based, HEK293 KCC2, FluoZin2, secondary assay 3; shares compounds with KCC2 mod; HEK293-KCC2 + bumetanide/ouabain; stronger effect = higher value; normalized thallium flux at 10 µM; hit rate 49% among 3,700; AID 1714, 2009;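 active = thallium entry rate above the same plate's blocked-transporter control wells by more than 3 SD; inconclusive = the two repeat wells disagree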;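 also: raw slope of fluorescence over initial fluorescence between 10 and 20 s after thallium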
KCC2 sec2 – KCC2 modulators without ouabain present, confirmation, cell-based, HEK293 KCC2, thallium flux, FluoZin2, secondary assay 2; AID 1715, 2009; shares compounds with KCC2 mod; hit rate 23% among 3,700; normalized thallium flux at 10 µM; thallium flux FluoZin2 fluorescence; actives lie on both sides; F/F0 rise rate, 10–20 s post-thallium;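 active = thallium flux slope more than 3 SD above or below the plate's solvent-only control mean, mostly below; inconclusive = the two repeat wells disagreed; inactive = no significant shift from solvent-only controls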;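 also: raw slope with 0.1% DMSO as baseline and bumetanide as block control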
HEK293 Tl flux – thallium flux modulation in parental HEK cells, confirmation, counter-screen for KCC2 modulator project, cell-based, counterscreen 1; shares compounds with KCC2 mod; HEK293 parental cells, thallium flux FluoZin2, ouabain; baseline-ratio fluorescence slope, 10–20 s after thallium; thallium flux rate (normalised fluorescence) at 10 µM; hit rate 46% among 3,700;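 active = thallium flux rate significantly above the same plate's solvent-only control wells, beyond their mean plus 3 SD; inconclusive = the two replicate wells gave conflicting results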
KCC2 ouabain – KCC2 inhibitors and activators, ouabain retest, confirmation, HEK-KCC2 cells; hit rate 48% among 3,700; shares compounds with KCC2 mod; HEK293-KCC2, thallium flux FluoZin2 fluorescence; bidirectional: low = inhibitor, high = activator; raw Tl+ flux slope (below DMSO = inhibition, above = activation) at 10 µM; AID 1717, 2009;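 active = thallium flux slope beyond 3 SD from same-plate DMSO control mean in most replicates, usually higher, sometimes lower; inconclusive = repeat tests gave conflicting results; inactive = no significant difference from controls in most replicates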;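 also: slope of initial-normalized fluorescence between seconds 10 and 20 after thallium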
HEK counter2 – native HEK Tl+ uptake effects, second counter-screen – HEK cells, counterscreen 2, counter-screen for KCC2 modulator project, confirmation; shares compounds with KCC2 mod; HEK293 parental, thallium flux FluoZin-2 fluorescence slope; thallium flux slope at 10 µM; hit rate 33% among 3,700; AID 1718, 2009;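 active = thallium flux slope above the same plate's solvent-control mean plus 3 SD in both duplicate wells; inconclusive = duplicate wells that disagreed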;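 also: run without ouabain in cells lacking the KCC2 cotransporter; slope of fluorescence scaled to its starting value between 10 and 20 s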
* marks the source's active call; other numbers are inactive results.

How did O=C(N/N=C/c1ccc(-c2cccc(C(F)(F)F)c2)o1)c1cccc(F)c1 do in these assays?
NPY2 pot ag: -28; NPY Y2 blocker: 4; NPY Y1 blocker: 8; KCC2 mod: 12*; Furin inh: -30; NPY-Y1 PAM-ag: 11; KCC2 sec1: 0.0086; KCC2 bumet counter: 0.016*; KCC2 sec2: 0.033; HEK293 Tl flux: 0.012*; KCC2 ouabain: inconclusive; HEK counter2: 0.01

How did COc1ccc(Cl)cc1C(=O)NNC(=S)NC(=O)c1cc(-c2ccccc2)nc2ccccc12 do in these assays?
NPY2 pot ag: -7; NPY Y2 blocker: 1; NPY Y1 blocker: 4; KCC2 mod: 4.8*; Furin inh: 3; NPY-Y1 PAM-ag: 3; KCC2 sec1: 0.006; KCC2 bumet counter: 0.0087*; KCC2 sec2: 0.034; HEK293 Tl flux: 0.012*; KCC2 ouabain: 0.022; HEK counter2: 0.012

How did CCOc1cccc(/C=N/Nc2nc(N3CCCC3)nc(N3CCCC3)n2)c1O do in these assays?
NPY2 pot ag: -34; KCC2 mod: -4.5*; Furin inh: -6; NPY-Y1 PAM-ag: -34; KCC2 sec1: 0.01; KCC2 bumet counter: 0.0065; KCC2 sec2: 0.034; HEK293 Tl flux: 0.0074; KCC2 ouabain: 0.021; HEK counter2: 0.011*

What do the screens show for `C=CCn1c(SCC(=O)NC2CCCc3ccccc32)nnc1-c1ccncc1` (stereo unspecified)?
NPY2 pot ag: -7; NPY Y2 blocker: 1; NPY Y1 blocker: 3; KCC2 mod: 0.23; Furin inh: -8; NPY-Y1 PAM-ag: 13

What do the screens show for `Cc1cccc(OCCn2c(S(=O)(=O)O)nc3ccccc32)c1`?
NPY2 pot ag: 0; NPY Y2 blocker: 3; NPY Y1 blocker: 12; KCC2 mod: 0.056; Furin inh: -6; NPY-Y1 PAM-ag: -12

Results for Cc1cc(N)n2ncc(-c3ccccc3)c2n1 ?
NPY2 pot ag: 6; NPY Y2 blocker: 3; NPY Y1 blocker: -5; KCC2 mod: -0.19; Furin inh: -14; NPY-Y1 PAM-ag: 19

Results for Cc1ccc(/C=C/C2=Cc3c(sc(NC(=O)CSc4n[nH]c(N)n4)c3C#N)C(C)(C)C2)o1 ?
NPY2 pot ag: -13; NPY Y2 blocker: 0; NPY Y1 blocker: 3; KCC2 mod: 0.55; Furin inh: -6; NPY-Y1 PAM-ag: 6

Results for Cc1nc2c(C(=O)N3CCCC3)cnn2c(C)c1Cc1c(F)cccc1Cl ?
NPY2 pot ag: -2; NPY Y2 blocker: 4; NPY Y1 blocker: 5; KCC2 mod: -1.2; Furin inh: -22; NPY-Y1 PAM-ag: 6

What do the screens show for `Cc1cccc(NC(=S)NNC(=O)COc2ccc(Cl)cc2Cl)c1`?
NPY2 pot ag: 4; NPY Y2 blocker: 5; NPY Y1 blocker: -5; KCC2 mod: 6.5*; Furin inh: -12; NPY-Y1 PAM-ag: -12; KCC2 sec1: 0.01; KCC2 bumet counter: 0.16*; KCC2 sec2: 0.035; HEK293 Tl flux: 0.028*; KCC2 ouabain: 0.053*; HEK counter2: 0.013*

How did O=C(NC(=S)Nc1ccccc1N1CCCC1)c1ccc(F)cc1 do in these assays?
NPY2 pot ag: 2; NPY Y1 blocker: 9; KCC2 mod: 16*; Furin inh: -41; NPY-Y1 PAM-ag: -2; KCC2 sec1: 0.018*; KCC2 bumet counter: 0.05*; KCC2 sec2: 0.035; HEK293 Tl flux: 0.048*; KCC2 ouabain: 0.039*; HEK counter2: 0.015*

What do the screens show for `COc1c(Cl)cnn(-c2ccc(C)cc2)c1=O`?
NPY2 pot ag: 0; NPY Y2 blocker: 11; NPY Y1 blocker: 4; Furin inh: -4; NPY-Y1 PAM-ag: -8

Results for COc1cc2nc(=S)n3[nH]c(CCn4nc(C)cc4C)nc3c2cc1OC ?
NPY2 pot ag: 1; NPY Y2 blocker: 0; NPY Y1 blocker: 0; KCC2 mod: -0.36; Furin inh: -6; NPY-Y1 PAM-ag: 0

Results for COc1ccnc(N=CNOCc2cccc(C(F)(F)F)c2)c1C#N ?
NPY2 pot ag: -3; NPY Y1 blocker: 6; KCC2 mod: 0.51; Furin inh: -18; NPY-Y1 PAM-ag: -15

How did CC(C)Cn1c(=S)[nH]c2ccccc2c1=O do in these assays?
NPY2 pot ag: -1; NPY Y1 blocker: -1; KCC2 mod: 64*; Furin inh: -19; NPY-Y1 PAM-ag: 10; KCC2 sec1: 0.0099*; KCC2 bumet counter: 0.12*; KCC2 sec2: 0.086*; HEK293 Tl flux: 0.086*; KCC2 ouabain: 0.092*; HEK counter2: 0.085*
